In the library only some 1.9% were active in any assay of this set; here they are far more common.
Rtt109 HAT inh = inhibitors of Candida albicans Rtt109/Vps75 histone acetyltransferase; Q5AAJ8; purified Rtt109/Vps75, ThioGlo CoA-SH fluorescence, 4 h; inhibition, % at 34.9 µM; 330,000 compounds, 0.16% hits; AID 540336;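 active = inhibition of at least 50% in every replicate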
Target sequence (Q5AAJ8 whole entry, looked up): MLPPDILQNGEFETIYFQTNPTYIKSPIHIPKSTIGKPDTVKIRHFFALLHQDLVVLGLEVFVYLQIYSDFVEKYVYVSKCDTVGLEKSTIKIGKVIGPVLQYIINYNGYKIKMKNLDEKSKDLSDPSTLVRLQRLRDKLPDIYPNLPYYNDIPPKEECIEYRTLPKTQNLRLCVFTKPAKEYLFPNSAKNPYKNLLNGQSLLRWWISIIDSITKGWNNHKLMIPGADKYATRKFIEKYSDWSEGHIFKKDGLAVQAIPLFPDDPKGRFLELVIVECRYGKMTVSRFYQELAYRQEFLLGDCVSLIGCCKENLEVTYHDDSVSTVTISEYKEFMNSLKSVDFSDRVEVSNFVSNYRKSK
FGF22 binding = shifts melting point of recombinant human FGF22; recombinant FGF22 thermal shift, SYPRO orange fluorescence; percent of sucrose octasulfate shift, DMSO zero; activity (Tm shift, normalised), % at 9.99 µM; 340,000 compounds, 1.5% hits; Q9HCT0;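 active = mean Tm shift, scaled 0 neutral to 100 positive control, at about 1.3% or above, every replicate too, limit read from the data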
Target sequence (Q9HCT0 whole entry, looked up): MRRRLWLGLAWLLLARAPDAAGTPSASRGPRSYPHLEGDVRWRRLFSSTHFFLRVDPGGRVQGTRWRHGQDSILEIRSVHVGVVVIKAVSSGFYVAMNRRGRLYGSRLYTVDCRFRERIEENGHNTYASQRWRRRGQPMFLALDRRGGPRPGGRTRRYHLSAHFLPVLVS
ASAP1 inh = inhibitors of human ASAP1 ArfGAP activity | inhibition, % at 16.5 µM | ASAP1-stimulated ARF1 GTP hydrolysis, GDP FP detection | 360,000 compounds, 0.19% hits | Q9ULH1; in the data active = inhibition above about 25%
ARFGAP1 inhibitor = inhibitors of rat ARFGAP1. Q62848. Arfgap1-stimulated ARF1 GTP hydrolysis, GDP FP detection. inhibition, % at 16.5 µM. 360,000 compounds, 0.26% hits. AID 651572;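 active = inhibition above a per-plate limit, mean inhibition of low control wells plus 3 SD, cut at about 25% in these data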
Target sequence (Q62848 1-136 limits assumed): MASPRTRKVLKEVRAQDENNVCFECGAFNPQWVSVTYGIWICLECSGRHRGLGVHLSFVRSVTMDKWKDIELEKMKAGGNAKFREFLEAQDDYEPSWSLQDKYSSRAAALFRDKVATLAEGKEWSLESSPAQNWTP
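Material: rat Arfgap1 catalytic domain, aa 1-136; also added: human ARF1(Δ1-17)-GTP substrate; compound dosing: one concentration, 16.5 µM, DMSO 1.26%; incubation: GTP hydrolysis reaction 2 h at 25 °C; measured by: Tracer-displacement fluorescence polarization with EDTA stop, 620/688 nm; evaluation: % inhibition from polarization; repeats: one replicate per compound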
Efflux pump mplx = antifungal efflux pump inhibition, Nile Red retention; S. cerevisiae Candida pump triplex; inhibition, % at 10 µM; 330,000 compounds, 0.44% hits; AID 485275;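 active = plate passing quality check with inhibition over a set limit, or well fluorescence over plate mean plus 4 SD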;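 also: Nile Red retained in pooled yeast measured as flow cytometry median fluorescence; higher means more Nile Red kept so more efflux inhibition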
Cmpd fluor yeast = flagged as fluorescent in efflux inhibitor counter-screen; 1,700 compounds, 4% hits; shares compounds with Efflux pump mplx; AID 588517; fluorescence ratio to DMSO, % at 10 µM; S. cerevisiae AD/pABC3, compound fluorescence, flow cytometry;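 active = fluorescence ratio to DMSO above its plate's cutoff, the plate mean ratio plus 5 SD, cut at about 210% in these data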;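 also: unstained yeast with no Nile Red so the signal is compound autofluorescence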
CaMdr1 efflux inh = inhibitors of Candida albicans Mdr1 efflux pump; 1,700 compounds, 1% hits; shares compounds with Efflux pump mplx; inhibition, % at 10 µM; S. cerevisiae AD/CaMDR1, Nile Red efflux, flow cytometry; in the data active = inhibition above about 26%;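 also: higher means more Nile Red retained so more efflux inhibition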
Cdr2 pump inh = blocks the Candida albicans Cdr2 efflux pump in yeast. shares compounds with Efflux pump mplx. S. cerevisiae AD/CaCDR2, Nile Red retention, flow cytometry. Nile Red retention ratio vs DMSO, % at 10 µM. 1,700 compounds, 4% hits; in the data active = Nile Red retention ratio vs DMSO above about 190%;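 also: higher ratio means more blocking of Cdr2 efflux of the dye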
CaCdr1 efflux inh = blocks the Candida albicans Cdr1 efflux pump in yeast; 1,700 compounds, 1% hits; inhibition, % at 10 µM; S. cerevisiae AD/CaCDR1, Nile Red efflux, flow cytometry; shares compounds with Efflux pump mplx;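 active = inhibition above the screen-wide mean plus twice its standard deviation, cut at about 32% in these data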
ASAP1 inh confirm = ASAP1 inhibition confirmed; shares compounds with ASAP1 inh; ASAP1-stimulated Arf1 GTPase, GDP fluorescence polarization; inhibition, % at 16.5 µM; 620 compounds, 37% hits;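 active = mean inhibition over triplicates exceeds the hit threshold derived for the earlier primary screening run, cut at about 25% in these data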
ARFGAP1 confirm = rat ARFGAP1 inhibition, confirmed | shares compounds with ARFGAP1 inhibitor | inhibition, % at 16.5 µM | ARFGAP1-stimulated ARF1 GTP hydrolysis, GDP tracer FP | 890 compounds, 30% hits;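 active = average inhibition over triplicates above the hit cutoff set in the earlier primary screen, cut at about 25% in these data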
Numbers stand for hits; i = inactive; nt = no result shown; + = active, no number.

SMILES	Rtt109 HAT inh	FGF22 binding	ASAP1 inh	ARFGAP1 inhibitor	Efflux pump mplx	others
CCOC(=O)CC1c2ccccc2-n2nncc2CN1C (stereo unspecified)	i	i	i	i	nt
CN1C2CCC1CC(OC(=O)CCN1CCCC1)C2 (stereo unspecified)	i	nt	i	i	0.5	Cmpd fluor yeast=i;CaMdr1 efflux inh=i;Cdr2 pump inh=i;CaCdr1 efflux inh=i
CNC(C)Cc1ccccc1Sc1ccc(O)cc1 (stereo unspecified)	i	nt	i	i	i
CCCC(=O)C1C(=O)NC(=O)NC1=O	i	nt	i	i	i
COc1ccc(C(c2nnnn2-c2ccc(OC)cc2)N2CCC3(CC2)C(=O)NCN3c2ccccc2)cc1 (stereo unspecified)	nt	i	i	i	nt
CN1C(=O)C(=Cc2ccc(N3CCCCC3)o2)C(=O)N(C)C1=S	i	nt	i	i	i
CC(C)N1C(=O)/C(=C/C=C/c2ccco2)C(=O)N(Cc2ccco2)C1=O	i	nt	i	i	i
OC(c1ccccc1)(c1ccc(Cl)cc1)C1CN2CCC1CC2 (stereo unspecified)	i	i	i	i	i
CCCC(C)C1(CC)C(=O)NC(=Nc2ccccc2)NC1=O (stereo unspecified)	i	nt	i	i	i
O=C(N/N=C/c1c(O)n(Cc2ccc(F)cc2)c(=O)[nH]c1=O)c1ccccc1O	i	nt	i	i	i
O=c1cccc2n1CC1CC2CN(Cc2c(F)cccc2Cl)C1 (stereo unspecified)	i	i	i	i	i
CN1C(=O)C(=Cc2ccc(SC3CCCCC3)o2)C(=O)N(C)C1=O	i	43	i	i	i
CC[n+]1c(/C=C/C=C/c2ccc(N(C)C)cc2)sc2ccccc21	i	i	98	107	9.9	Cmpd fluor yeast=+;CaMdr1 efflux inh=i;Cdr2 pump inh=i;CaCdr1 efflux inh=i;ASAP1 inh confirm=123;ARFGAP1 confirm=159
CC(C)[C@H]1C(=O)O[C@H](C(C)C)C(=O)N(C)[C@@H](C(C)C)C(=O)O[C@H](C(C)C)C(=O)N(C)[C@@H](C(C)C)C(=O)O[C@H](C(C)C)C(=O)N1C	i	nt	nt	nt	86	Cmpd fluor yeast=i;CaMdr1 efflux inh=123;Cdr2 pump inh=i;CaCdr1 efflux inh=80
O=P(Nc1ccccc1Cl)(c1ccccc1)c1nc2c(s1)CCCC2 (stereo unspecified)	i	nt	i	i	i
O=c1[nH]c(=S)[nH]c(O)c1/C=C1/C=c2ccccc2=N1	i	i	i	i	0.5	Cmpd fluor yeast=i;CaMdr1 efflux inh=i;Cdr2 pump inh=i;CaCdr1 efflux inh=i
OC(c1ccccc1)(c1ccccc1)C1CN2CCC1CC2 (stereo unspecified)	i	44	i	i	i
COc1cccc(C(=O)C2CCCN(Cc3cccc(C)n3)C2)c1 (stereo unspecified)	i	44	i	i	i
CC(Cc1ccccc1)[n+]1cc(/N=C(\N)[O-])on1 (stereo unspecified)	i	nt	i	i	1.1	Cmpd fluor yeast=i;CaMdr1 efflux inh=i;Cdr2 pump inh=i;CaCdr1 efflux inh=i
CC(=O)CC(c1ccc2c(c1)OCO2)c1c(O)c2ccccc2oc1=O (stereo unspecified)	nt	i	i	i	nt
CN(Cc1ccccc1)C(=C(Cl)Cl)/C(=C1/NCCN1Cc1ccc(Cl)nc1)[N+](=O)[O-]	i	nt	i	i	i
CCN1C(=O)C(=C/C=C/c2ccco2)C(=O)N(CC)C1=S	i	i	28	i	i	ASAP1 inh confirm=i
CCN1/C(=C\C=C\C2=[N+](CC)c3ccccc3C2(C)C)C(C)(C)c2ccccc21	i	nt	nt	nt	3.2	CaMdr1 efflux inh=i;Cdr2 pump inh=251;CaCdr1 efflux inh=i
COc1c(C)cc(C(=O)C2CCCN(Cc3cccc(C)n3)C2)cc1C (stereo unspecified)	nt	44	i	i	i
C/C=C/c1ccc([C@H]2[C@H](CO)N3CCCCN(C(=O)Cc4cccnc4)C[C@@H]23)cc1	nt	i	nt	nt	nt
SMILES	Rtt109 HAT inh	FGF22 binding	ASAP1 inh	ARFGAP1 inhibitor	Efflux pump mplx	others
Cc1ccc(S(=O)(=O)N2CCN(C(=O)COC(=O)Cc3ccccc3)CC2)c(C)c1	i	i	i	i	i
COc1ccc(C(=O)C2CCCN(Cc3ccccn3)C2)c(OC)c1 (stereo unspecified)	nt	43	i	i	i
O=C(c1ccc2c(c1)OCO2)C1CCCN(CC2CCCCC2)C1 (stereo unspecified)	i	i	i	i	i
O=P(Nc1c(Cl)cccc1Cl)(c1ccccc1)c1nc2c(s1)CCCC2 (stereo unspecified)	i	nt	nt	nt	5.9	Cmpd fluor yeast=i;CaMdr1 efflux inh=i;Cdr2 pump inh=i;CaCdr1 efflux inh=i
COc1c(C)cc(C(=O)C2CCCN(C3CCOCC3)C2)cc1C (stereo unspecified)	i	43	i	i	i
O=C(N/N=C/c1c(O)n(Cc2ccccc2)c(=O)[nH]c1=O)c1ccccc1O	i	nt	i	i	14	Cmpd fluor yeast=i;CaMdr1 efflux inh=i;Cdr2 pump inh=i;CaCdr1 efflux inh=i
CS(=O)(=O)c1ccc(C2=C(CNC(=O)c3nccs3)[C@H]3CC[C@@H](C2)N3CCOc2ccccc2)cc1	nt	i	i	i	nt
COc1ccc2cc(C(=O)C3CCCN(C4CCOCC4)C3)ccc2c1 (stereo unspecified)	i	i	i	i	i
COc1cccc(N(C(C)=O)C2=NCCCS2)c1	i	i	i	i	i
Cc1oc(-c2ccc(F)cc2F)nc1CN1C[C@@H]2C[C@@H](C1)c1cccc(=O)n1C2	i	44	i	i	i
O=C(/C=C/C=C/c1ccccc1)CC1(O)C(=O)Nc2ccccc21 (stereo unspecified)	i	43	i	i	i
COc1cc(O)cc2c1C(=O)OC(C)CCCC(=O)CCC/C=C\2 (stereo unspecified)	i	i	i	i	i
C[C@]12CCC3C(CC[C@H]4[C@@H](O)[C@H](O)CC[C@]34C)C1CCC2=O (stereo partly specified)	i	46	i	i	nt
Fc1ccccc1CN1CCN(c2ccc(Cl)cc2)CC1	i	i	i	i	1.7	Cmpd fluor yeast=i;CaMdr1 efflux inh=i;Cdr2 pump inh=i;CaCdr1 efflux inh=i
C=CCN1C(=O)NC(=O)/C(=C/c2cc3c4c(c2)CCCN4CCC3)C1=O	i	i	i	i	1.6	Cmpd fluor yeast=i;CaMdr1 efflux inh=i;Cdr2 pump inh=i;CaCdr1 efflux inh=i
NP(=O)(OCCCCc1ccccc1)Oc1ccccc1Cl (stereo unspecified)	i	i	i	i	i
